Shown is part of a subset that was picked to be rich in hits.
PGC1a Ac signal: raises PGC1a acetylation signal in U2OS cells. 350,000 tested, 0.21% active. U2OS PGC1a acetylation AlphaScreen, overnight. activation, % at 15.6 µM. AID 651723;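 active means every replicate reaching activation of at least 50%, whatever the mean replicate activation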;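 further: hits raise the AlphaScreen acetylation signal above neutral controls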
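Incubation: overnight compound treatment, 37 °C. System: U2OS cells transduced with flag-tagged PGC1a and GCN5 acetyltransferase. Detection: AlphaScreen lysate read. Compound: single-point compound dosing.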
Starred values were filed as active, the others as inactive.

SMILES	PGC1a Ac signal
O=c1[nH]cnc2c1ccn2C1OC(CO)C(O)C1O (configuration not stated)	138*
CC(=O)Oc1ccc(-c2csnn2)cc1	-95
O=C(O)C1CCCN1S(=O)(=O)c1cc(Cl)ccc1Cl (configuration not stated)	-42
O=C(Cc1cccc(NC(=O)C2CCN(C(=O)c3ccccc3)CC2)c1)Nc1cccc(C(=O)N2CCCCC2)c1	-42
COC(C[C@H]1O[C@@H]1[C@H](O)[C@H](C)OCc1ccccc1)OC	-47
O=[N+]([O-])c1ccc(N2CCN(CC3CCCCC3)CC2)cc1	63*
COc1ccc(/C=N/Nc2nncn2N)cc1Br	-69
C[C@H](CO)N1C[C@H](C)[C@@H](CN(C)CC2CC2)Oc2cc(-c3cccnc3)ccc2S1(=O)=O	-45
COc1ccc2nc(C)cc(N/N=C/c3ccc(F)cc3)c2c1	-94
O=C(Nc1cccc(NC(=O)c2cccs2)c1)c1ccc([N+](=O)[O-])o1	94*
CCOC(=O)c1ccc(-c2c(-c3cc(OC)c(OC)c(OC)c3)noc2C)cc1F	59*
CC(C)(C)OC(=O)N1CCCC(C(=O)Nc2cccc(C(=O)NCc3ccccc3)c2)C1 (configuration not stated)	64*
Cc1cc(C)n(C/C=C/Cn2nc(C)cc2C)n1	-44
O=C(CCNC(=O)C1CCN(S(=O)(=O)c2ccc(F)cc2)CC1)NCc1ccccc1Cl	64*
COc1ccc(Oc2c(Cl)cnn(-c3ccc(F)cc3)c2=O)cc1	81*
COc1ccccc1/C=C1\SC(=S)N(CCC(=O)NCCCn2ccnc2)C1=O	121*
CSc1nc2c(c(=O)[nH]c(=O)n2C)n1Cc1ccccc1	-43
COc1ccc(NC(=O)/C(Cl)=C(/Cl)S(=O)Cc2ccc(Cl)cc2)cn1 (configuration not stated)	-100
CC1(Cc2cc(Cl)ccc2C(F)(F)F)C(=O)Nc2ccc(S(=O)(=O)NC3CCCCC3)cc21 (configuration not stated)	86*
COc1ccc(OCC(=O)NNC(=O)c2c(-c3ccccc3Cl)noc2C)cc1	-62
Cc1ccc(C(=O)N2CCN(c3ncccn3)CC2)cc1	-80
OC(c1ccccc1)(C1CCCCC1)C(CN1CCOCC1)c1ccccc1 (configuration not stated)	57*
C=C1C(=O)[C@]23C[C@H]1CCC2[C@]1(C)CCC[C@@](C)(C(=O)O)C1C[C@@H]3O (some centres not stated)	-47
COc1ccc(NC(=O)/C(Cl)=C(/Cl)S(=O)(=O)Cc2ccccc2)cn1	-64
CCC(=O)N1C[C@H](C)[C@H](OC)CN(C)C(=O)c2cc(NC(=O)c3cnccn3)ccc2OC[C@@H]1C	-41
SMILES	PGC1a Ac signal
CO[C@H]1CN(C)C(=O)c2cc(NS(C)(=O)=O)ccc2OC[C@@H](C)N(C(=O)CC2CC2)C[C@H]1C	-46
O=C(OCCCN1CCCCC1)c1ccc(O)cc1	-46
Cc1ccccc1CSc1nnc(-c2ccco2)n1Cc1ccco1	-99
Nc1c(C(=O)c2ccccc2)sc2nsc(SCCN3CCCC3)c12	126*
CCOC(=O)CS(=O)(=O)c1nc(-c2ccccc2)cc(C(F)(F)F)n1	-58
O=C(/C=C/c1ccccc1)CC(O)(c1ccccc1)C(F)(F)F (configuration not stated)	-42
Nc1nnc(CC(=O)N/N=C/c2ccccc2OCc2ccc(F)cc2)s1	-61
CCOC(=O)CN1C(=O)C(Sc2n[nH]c(-c3ccc(C)cc3)n2)CCc2ccccc21 (configuration not stated)	59*
O=C(CCSc1nnc(-c2ccc(O)cc2)o1)N1CCOCC1	-46
CNC[C@H]1Oc2ncc(C#CC3CCCCC3)cc2C(=O)N([C@H](C)CO)C[C@H]1C	-41
O=P(CCCCCCCCCP(=O)(c1ccccc1)c1ccccc1)(c1ccccc1)c1ccccc1	-78
CC/C(=C(\c1ccc(O)cc1)c1ccc(OCCN(C)C)cc1)c1ccccc1	63*
CC(C)NC(=O)N(C)C[C@H]1OCc2cnnn2CCCC(=O)N([C@@H](C)CO)C[C@H]1C	-42
COc1cccc(-c2cc(C(=O)NCCCn3ccnc3)no2)c1	80*
C=CCOc1ccccc1CNc1ccc2[nH]c(=O)[nH]c2c1	-44
C[C@H](CO)N1C[C@H](C)[C@H](CN(C)C(=O)CN(C)C)Oc2cc(-c3cncnc3)ccc2S1(=O)=O	-52
O=C(Nc1cccc(F)c1)C1CCN(S(=O)(=O)c2cccc3nonc23)CC1	-57
COCC#Cc1ccc2c(c1)O[C@H](CN(C)C(=O)CN(C)C)[C@@H](C)CN([C@@H](C)CO)S2(=O)=O	-58
COc1ccc(C[C@@H]2OC3(C=CC(=O)C=C3)O[C@H]2Cc2ccc(OC)cc2)cc1	-90
C=C1C(=O)O[C@H]2[C@H]1[C@@H](O)CC(=C)[C@@H]1CC(=O)[C@@H](C)[C@H]21	72*
CC(C)NC(=O)Nc1ccc2c(c1)C(=O)N([C@@H](C)CO)C[C@@H](C)[C@H](CN(C)Cc1ccc(C(=O)O)cc1)OCCCC[C@H](C)O2	-77
COc1ccc(S(=O)(=O)N2CCCCN3[C@@H](CO)[C@@H](c4ccc(C5=CCCCC5)cc4)[C@@H]3C2)cc1	57*
N#C[C@@H]1[C@@H](c2ccc(-c3ccccc3)cc2)[C@@H](CO)N1C(=O)Cc1ccncc1	-63
COc1ccc(OC)c(-n2c(-c3ccc(C)cc3)n[nH]c2=S)c1	70*
CCCCCCC(=O)Nc1ccc(C(=O)N/N=C/c2cccnc2)cc1	417*
SMILES	PGC1a Ac signal
O=Nc1ccc(O)c2ncccc12	245*
COc1ccccc1C(=O)Nc1ccc2c(c1)C(=O)N(C)C[C@H](OC)[C@H](C)CN(CC1CC1)[C@@H](C)CO2	-52
Cc1ccc(-n2c(O)c(C=NC3CCS(=O)(=O)C3)c3ccccc3c2=O)c(C)c1 (configuration not stated)	-57
Cn1c(=O)c2cc(S(=O)(=O)NCCC(=O)NCc3ccccc3Cl)ccc2n(C)c1=O	-47
CCCS(=O)(=O)c1nnnn1-c1cccc(OC)c1	73*
COC(=O)c1ccc2c(c1)C(C)(C)C(/C=C/c1ccc(O)cc1)=[N+]2C	59*
COCCn1c(C)c(C)c2c(NCCc3ccccc3)ncnc21	-51
C=CCn1c(SCC(=O)NC(=O)NCc2ccco2)nc2sc(CC)cc2c1=O	57*
Cc1ccc(N2C(=O)c3ccccc3NC2C(C)Cc2ccc3c(c2)OCO3)cc1 (configuration not stated)	-40
CCN1CCN(c2cc(C)c3cc(NC(=O)c4ccc(Br)o4)ccc3n2)CC1	53*
CC(C)(C)NS(=O)(=O)c1ccc(CCC(=O)N2CCOCC2)cc1	-46
CC(C)C(=O)Nc1ccc(NC(=O)c2ccc([N+](=O)[O-])cc2Cl)cc1	-52
C[C@@H]1CN([C@H](C)CO)S(=O)(=O)c2ccc(-c3cncnc3)cc2O[C@H]1CN(C)Cc1cccnc1	-50
O=C(N/N=C/C(Br)=C/c1ccccc1)c1cccs1	166*
Fc1ccc(/C=N/N2CCCCC2)c(F)c1	-66
COc1ccc(NC(=O)Nc2ccc3c(c2)C(=O)N([C@H](C)CO)C[C@H](C)[C@@H](CN(C)S(=O)(=O)c2ccc(Cl)cc2)O3)cc1	-40
CC(=O)N1N=C(c2ccco2)CC1c1ccco1 (configuration not stated)	-49
N#Cc1ccc(Cn2c(=O)c(C#N)c3n(c2=O)CCC3)cc1	-47
COCCCn1[nH]c2c3c(ccc2c1=O)C(=O)c1ccccc1C3=O	-46
C=CCc1ccc(OCCCCNC(C)CC)c(OC)c1 (configuration not stated)	-26
CCCOc1cccc(C(=O)Nc2cc(NC(=O)c3ccco3)ccc2OC)c1	61*
